# Data taken from article PMC8335715 (Medicinal Chemistry Research, 2021).
# Biological target: rat lens ALR2 (Rattus norvegicus, UniProt P07943)
# Assay: ALR2 enzyme inhibition assay
# Format: biochemical
# Details: ratio IC50 ALR1 / IC50 ALR2; called SF in text
# Summary of the method: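 Rat lens enzyme (male Wistar) was partially purified: homogenised in cold water, spun at 10.000 g, fractionated with ammonium sulfate (40/50/75%). Substrate was D,L-glyceraldehyde in 0.067 M phosphate, pH 6.2, at 30 °C. Substrate started the reaction, and a substrate-free blank corrected NADPH oxidation. Test compound was in NaHCO3 or DMSO (1% final). IC50 came from least-squares fit of the linear semilog portion (25–75% inhibition), at least two experiments. The selectivity index was calculated against kidney-enzyme IC50.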
structure (smiles),measurement,value
"COc1ccc2nc(/N=C3/NC(=O)C(=Cc4ccc(O)cc4)S3)sc2c1 [Compound 2, (Z)-5-(4-hydroxybenzylidene)-2-((6-methoxybenzo[d]thiazol-2-yl)imino)thiazolidin-4-one]",Selectivity index (ALR1/ALR2),< 1
"COc1ccc2nc(/N=C3/NC(=O)C(=Cc4ccc(O)c(OC)c4)S3)sc2c1 [Compound 4, (Z)-5-(4-hydroxy-3-methoxybenzylidene)-2-((6-methoxybenzo[d]thiazol-2-yl)imino) thiazolidin-4-one]",Selectivity index (ALR1/ALR2),< 1
"COc1ccc(/C=C2\SC(=Nc3nc4ccc(OC)cc4s3)NC2=O)cc1 [Compound 3, (Z)-2-((6-methoxybenzo[d]thiazol-2-yl)imino)-5-(4-methoxybenzylidene)thiazolidin-4-one]",Selectivity index (ALR1/ALR2),< 1
